Laboratory results: paper PMC5164959 (Biochemical pharmacology, 2016)
Where two headings read alike, the source gives them in different places.

What was measured:
5-HT6 = 5-HT6 (Homo sapiens, UniProt P50406); experiment: Radioligand competition binding assay
How it was run: (§1)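 Run by the NIMH PDSP as radioligand competition binding assays. The primary screen used 10 μM test compound and reported mean percent inhibition of radioligand binding (n=4); above 50% counted as significant. At those receptors, IC50 values came from non-linear regression of competition binding isotherms and were converted to Ki with the Cheng-Prusoff equation.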

DGKδ = DGKδ (Homo sapiens, UniProt Q16760); experiment: Kinase assay with HEK 293T cell homogenate over-expressing DGKδ; type: biochemical; conditions: 20 μM inhibitor, dioleoyl DAG liposomes
How it was run: (§2)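 Reactions without CaCl2 contained 5 μg homogenate, 2 mM liposomes (10 mol% dioleoyl DAG, 40 mol% PS, 50 mol% PC), buffer B, 1 mM DTT and [γ32P]-ATP, 20 min at 30°C. Test compound was added from DMSO. Extracted 32P-lipid was counted, GFP-lysate normalized, and expressed as percent of DMSO control.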

5-HT2A = 5-HT2A (Homo sapiens, UniProt P28223); experiment: Radioligand competition binding assay
Chain of 5-HT2A (P28223 whole entry, species assumed): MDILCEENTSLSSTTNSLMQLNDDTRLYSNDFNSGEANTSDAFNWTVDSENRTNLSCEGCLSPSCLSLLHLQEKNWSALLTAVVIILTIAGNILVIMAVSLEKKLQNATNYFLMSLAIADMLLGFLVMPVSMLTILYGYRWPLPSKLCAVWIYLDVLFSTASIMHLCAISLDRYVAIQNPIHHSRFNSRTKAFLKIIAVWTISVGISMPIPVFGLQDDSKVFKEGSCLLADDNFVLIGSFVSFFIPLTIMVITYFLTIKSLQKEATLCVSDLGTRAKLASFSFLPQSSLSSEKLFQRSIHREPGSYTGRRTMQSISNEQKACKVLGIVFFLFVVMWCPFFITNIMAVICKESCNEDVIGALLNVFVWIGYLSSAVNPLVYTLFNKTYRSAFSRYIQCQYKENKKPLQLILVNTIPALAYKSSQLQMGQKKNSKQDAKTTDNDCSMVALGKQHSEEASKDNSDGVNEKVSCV

PKC [1] = experiment: PKC activation: phosphorylation of PKC substrates by western blot in U251 cells; type: cell-based, human; conditions: treatment for 30 min
How it was run: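 Glioblastoma cells were treated 30 min with 4 or 40 μM test compound or 100 nM PMA, with or without 1 h pretreatment with 500 nM bisindolylmaleimide II. Cleared Triton lysates (50 μg) were run on 8.75% SDS-PAGE and probed with phospho-(Ser) PKC substrate antibody, detected by alkaline phosphatase chemiluminescence. Three independent experiments were quantified.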

DGKγ = conditions: 30 μM R59022; cited from earlier work
5-HT1D = 5-HT1D (Homo sapiens, UniProt P28221); experiment: Radioligand competition binding assay
Chain of 5-HT1D (P28221 whole entry, species assumed): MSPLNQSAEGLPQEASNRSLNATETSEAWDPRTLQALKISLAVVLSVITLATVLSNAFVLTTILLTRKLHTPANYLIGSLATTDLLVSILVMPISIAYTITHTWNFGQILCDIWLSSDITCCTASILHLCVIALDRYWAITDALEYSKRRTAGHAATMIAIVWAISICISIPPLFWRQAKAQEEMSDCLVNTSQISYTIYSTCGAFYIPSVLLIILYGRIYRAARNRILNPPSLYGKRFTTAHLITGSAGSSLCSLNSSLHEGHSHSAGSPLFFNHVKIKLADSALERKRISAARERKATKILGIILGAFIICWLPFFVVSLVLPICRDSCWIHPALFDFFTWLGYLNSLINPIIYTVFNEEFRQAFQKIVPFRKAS
How it was run: as §1

PKC [2] = experiment: PKC activation: phosphorylation of PKC substrates by western blot in HeLa cells; type: cell-based, human; conditions: 40 μM, 30 min
How it was run: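 HeLa cells were grown in DMEM with 5% FBS and treated 30 min with 4 or 40 μM test compound or 100 nM PMA, with or without 1 h pretreatment with 500 nM bisindolylmaleimide II. In separate runs, a 5-HT2AR agonist (10 μM, 6 h) was given with or without 40 μM antagonist. Lysates (50 μg) were immunoblotted for phospho-(Ser) PKC substrates; four independent experiments were quantified.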

5-HT1B = 5-HT1B (Homo sapiens, UniProt P28222); experiment: Radioligand competition binding assay
Chain of 5-HT1B (P28222 whole entry, species assumed): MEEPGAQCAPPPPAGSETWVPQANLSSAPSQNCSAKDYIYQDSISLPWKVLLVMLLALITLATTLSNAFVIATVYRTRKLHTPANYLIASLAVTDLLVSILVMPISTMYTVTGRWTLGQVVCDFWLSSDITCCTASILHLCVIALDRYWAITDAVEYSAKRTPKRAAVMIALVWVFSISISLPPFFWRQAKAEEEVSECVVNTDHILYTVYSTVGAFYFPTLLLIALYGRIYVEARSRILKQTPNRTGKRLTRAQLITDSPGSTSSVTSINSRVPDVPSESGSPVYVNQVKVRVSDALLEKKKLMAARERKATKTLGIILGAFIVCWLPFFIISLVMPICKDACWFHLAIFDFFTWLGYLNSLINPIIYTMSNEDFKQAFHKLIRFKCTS
How it was run: as §1

DGKθ [3] = biological target: DGKθ (Homo sapiens, UniProt P52824); experiment: Kinase assay with HEK 293T cell homogenate over-expressing DGKθ; type: biochemical; conditions: 20 μM inhibitor, dioleoyl DAG liposomes
How it was run: as §2

DGKθ [4] = conditions: cited from earlier work
DGKι = DGKι (Homo sapiens, UniProt O75912); experiment: Kinase assay with HEK 293T cell homogenate over-expressing DGKι; type: biochemical
Chain of DGKι (O75912 1-1065 isoform O75912-1): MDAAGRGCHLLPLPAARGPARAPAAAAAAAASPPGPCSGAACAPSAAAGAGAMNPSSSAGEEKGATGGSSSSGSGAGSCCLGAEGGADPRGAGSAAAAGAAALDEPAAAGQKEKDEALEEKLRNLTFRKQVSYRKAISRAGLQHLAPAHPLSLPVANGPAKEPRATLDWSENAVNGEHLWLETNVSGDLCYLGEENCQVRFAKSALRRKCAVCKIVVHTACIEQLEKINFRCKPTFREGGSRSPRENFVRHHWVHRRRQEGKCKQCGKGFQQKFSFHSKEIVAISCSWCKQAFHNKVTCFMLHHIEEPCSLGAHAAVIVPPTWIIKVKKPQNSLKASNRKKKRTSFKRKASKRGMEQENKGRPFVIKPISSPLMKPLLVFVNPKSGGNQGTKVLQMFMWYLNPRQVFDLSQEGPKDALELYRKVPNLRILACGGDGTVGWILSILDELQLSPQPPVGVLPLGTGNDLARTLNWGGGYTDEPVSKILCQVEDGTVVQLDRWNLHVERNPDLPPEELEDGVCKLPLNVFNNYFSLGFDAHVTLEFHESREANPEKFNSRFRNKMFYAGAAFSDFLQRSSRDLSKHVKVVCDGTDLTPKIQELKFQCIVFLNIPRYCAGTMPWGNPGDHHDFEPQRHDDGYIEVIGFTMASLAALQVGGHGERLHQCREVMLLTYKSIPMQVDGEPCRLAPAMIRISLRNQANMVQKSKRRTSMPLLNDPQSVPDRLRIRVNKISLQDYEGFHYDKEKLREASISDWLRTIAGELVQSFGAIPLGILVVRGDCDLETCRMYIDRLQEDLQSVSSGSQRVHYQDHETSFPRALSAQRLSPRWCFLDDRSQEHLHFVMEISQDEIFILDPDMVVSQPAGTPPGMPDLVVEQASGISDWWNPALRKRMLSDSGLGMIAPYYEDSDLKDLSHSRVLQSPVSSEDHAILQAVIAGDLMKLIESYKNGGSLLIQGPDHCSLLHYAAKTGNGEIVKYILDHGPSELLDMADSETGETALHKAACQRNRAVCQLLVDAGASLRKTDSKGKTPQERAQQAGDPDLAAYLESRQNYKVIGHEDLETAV

DGKα [5] = biological target: T1, DGKα (Rattus norvegicus, UniProt P51556); experiment: Kinase assay with HEK 293T cell homogenate over-expressing DGKα; type: biochemical
T1 sequence (P51556 whole entry): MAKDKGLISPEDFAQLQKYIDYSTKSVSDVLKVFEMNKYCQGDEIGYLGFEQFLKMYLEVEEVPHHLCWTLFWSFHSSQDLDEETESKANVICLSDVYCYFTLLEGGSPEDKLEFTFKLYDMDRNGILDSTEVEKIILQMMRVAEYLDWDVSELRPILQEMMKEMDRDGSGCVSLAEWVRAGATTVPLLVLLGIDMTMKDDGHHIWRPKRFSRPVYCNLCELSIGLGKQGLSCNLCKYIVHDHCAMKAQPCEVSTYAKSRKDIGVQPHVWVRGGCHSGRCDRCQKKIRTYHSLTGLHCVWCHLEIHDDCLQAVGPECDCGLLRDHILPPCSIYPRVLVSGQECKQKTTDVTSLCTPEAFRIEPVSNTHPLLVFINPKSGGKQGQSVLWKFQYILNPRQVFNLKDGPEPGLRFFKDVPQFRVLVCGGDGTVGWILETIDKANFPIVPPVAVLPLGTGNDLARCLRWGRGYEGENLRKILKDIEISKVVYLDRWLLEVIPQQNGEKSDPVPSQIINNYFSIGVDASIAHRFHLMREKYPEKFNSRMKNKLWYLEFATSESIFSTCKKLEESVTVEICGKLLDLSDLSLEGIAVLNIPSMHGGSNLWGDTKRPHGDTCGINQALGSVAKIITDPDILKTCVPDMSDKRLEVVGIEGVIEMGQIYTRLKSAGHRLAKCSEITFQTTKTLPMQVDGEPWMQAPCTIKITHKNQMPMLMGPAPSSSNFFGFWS
How it was run: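 Each reaction held 5 μg homogenate protein, 2 mM extruded PC:PS:DAG liposomes (10 mol% dioleoyl, dioctanoyl or stearoyl-arachidonoyl DAG), buffer B, 1 mM DTT, 1 mM CaCl2 and 1 mM [γ32P]-ATP, run 20 min at 30°C. Test compounds came from DMSO stocks. 32P-PA was counted, normalized to GFP lysate and to DMSO control; IC50 from log[inhibitor] versus normalized response.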

DGKβ = conditions: 30 μM R59022; cited from earlier work
5-HT5A = 5-HT5A (Homo sapiens, UniProt P47898); experiment: Radioligand competition binding assay
Chain of 5-HT5A (P47898 whole entry, species assumed): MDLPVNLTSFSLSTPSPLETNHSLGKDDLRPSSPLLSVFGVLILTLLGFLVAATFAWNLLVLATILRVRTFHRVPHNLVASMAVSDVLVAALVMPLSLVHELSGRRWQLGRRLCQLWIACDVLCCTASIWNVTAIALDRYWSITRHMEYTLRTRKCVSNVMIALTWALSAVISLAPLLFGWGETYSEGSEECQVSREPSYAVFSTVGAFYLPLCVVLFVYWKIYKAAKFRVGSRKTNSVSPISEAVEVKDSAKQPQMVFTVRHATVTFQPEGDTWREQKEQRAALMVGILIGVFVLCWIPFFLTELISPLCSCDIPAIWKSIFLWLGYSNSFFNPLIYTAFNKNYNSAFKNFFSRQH
How it was run: as §1

5-HT7 = 5-HT7 (Homo sapiens, UniProt P34969); experiment: Radioligand competition binding assay
Chain of 5-HT7 (P34969 whole entry, species assumed): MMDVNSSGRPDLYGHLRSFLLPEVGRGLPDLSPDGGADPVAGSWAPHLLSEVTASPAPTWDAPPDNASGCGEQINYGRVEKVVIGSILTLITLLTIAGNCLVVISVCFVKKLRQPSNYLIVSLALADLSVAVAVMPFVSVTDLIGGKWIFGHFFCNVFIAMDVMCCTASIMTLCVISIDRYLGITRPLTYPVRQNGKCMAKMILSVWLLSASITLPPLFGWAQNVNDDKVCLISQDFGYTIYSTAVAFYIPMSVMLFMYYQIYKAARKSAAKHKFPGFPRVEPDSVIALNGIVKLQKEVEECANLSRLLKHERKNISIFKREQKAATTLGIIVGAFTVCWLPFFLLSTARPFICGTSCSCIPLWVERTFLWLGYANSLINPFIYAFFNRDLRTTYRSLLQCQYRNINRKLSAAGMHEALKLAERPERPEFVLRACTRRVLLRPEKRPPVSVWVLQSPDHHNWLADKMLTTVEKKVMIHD
How it was run: as §1

5-HT1A = biological target: T2, 5-HT1A (Homo sapiens, UniProt P08908); experiment: Radioligand competition binding assay
T2 sequence (P08908 1-422): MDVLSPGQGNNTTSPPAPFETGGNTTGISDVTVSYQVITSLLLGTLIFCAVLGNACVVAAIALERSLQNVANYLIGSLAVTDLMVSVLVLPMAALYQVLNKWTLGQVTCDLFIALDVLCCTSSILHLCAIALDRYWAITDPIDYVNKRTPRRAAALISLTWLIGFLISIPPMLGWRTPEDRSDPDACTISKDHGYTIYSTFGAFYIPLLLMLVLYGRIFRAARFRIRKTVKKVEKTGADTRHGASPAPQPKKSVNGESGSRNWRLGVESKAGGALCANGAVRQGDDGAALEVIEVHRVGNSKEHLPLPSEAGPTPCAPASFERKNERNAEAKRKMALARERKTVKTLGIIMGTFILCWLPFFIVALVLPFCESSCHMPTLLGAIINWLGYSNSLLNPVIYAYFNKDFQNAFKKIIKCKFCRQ

DGKα [6] = biological target: T1, DGKα; experiment: Kinase assay with purified DGKα and PC:DAG:PS liposomes; type: biochemical; conditions: for Vmax (ATP): ATP-dependent activity; for Vmax (DAG): DAG-dependent activity; for Decrease of Vmax of purified DGKα: 0.5 mol% drug
How it was run: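 Rat FLAG-DGKα was expressed in HeLa cells by adenovirus (72 h) and purified on FLAG M2 beads. Reactions contained buffer B (MOPS pH 7.5), 1 mM CaCl2, 1 mM DTT and 4.75 mM PC:PS:DAG liposomes (5 mol% DAG), with test compound built into the liposomes at 0.5 or 2.0 mol% or added from DMSO. Reactions with [γ32P]-ATP ran 15 min at 25°C. Km and Vmax came from Michaelis-Menten non-linear regression.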

5-HT3 = 5-HT3 (Homo sapiens, UniProt P46098); experiment: Radioligand competition binding assay; conditions: 10 μM test compound, n=4
How it was run: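 Run by the NIMH PDSP as a radioligand competition binding primary screen. Test compounds were applied at 10 μM, and the read-out was mean percent inhibition of radioligand binding (n=4).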

5-HT2B = 5-HT2B (Homo sapiens, UniProt P41595); experiment: Radioligand competition binding assay
Chain of 5-HT2B (P41595 whole entry, species assumed): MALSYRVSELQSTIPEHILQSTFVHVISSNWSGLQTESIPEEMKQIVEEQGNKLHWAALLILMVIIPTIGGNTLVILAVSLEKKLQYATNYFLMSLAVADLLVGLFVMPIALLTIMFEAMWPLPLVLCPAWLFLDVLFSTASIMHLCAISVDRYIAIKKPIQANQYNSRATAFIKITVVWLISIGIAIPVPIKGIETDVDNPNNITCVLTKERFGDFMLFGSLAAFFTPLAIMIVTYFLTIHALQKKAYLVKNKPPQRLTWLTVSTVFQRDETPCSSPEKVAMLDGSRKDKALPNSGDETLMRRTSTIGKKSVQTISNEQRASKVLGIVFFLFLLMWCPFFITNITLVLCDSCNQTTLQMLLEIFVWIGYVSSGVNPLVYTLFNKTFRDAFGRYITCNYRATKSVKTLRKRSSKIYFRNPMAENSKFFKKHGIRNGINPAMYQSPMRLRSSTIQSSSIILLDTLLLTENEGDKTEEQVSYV

Chain of 5-HT6 (P50406 whole entry, species assumed): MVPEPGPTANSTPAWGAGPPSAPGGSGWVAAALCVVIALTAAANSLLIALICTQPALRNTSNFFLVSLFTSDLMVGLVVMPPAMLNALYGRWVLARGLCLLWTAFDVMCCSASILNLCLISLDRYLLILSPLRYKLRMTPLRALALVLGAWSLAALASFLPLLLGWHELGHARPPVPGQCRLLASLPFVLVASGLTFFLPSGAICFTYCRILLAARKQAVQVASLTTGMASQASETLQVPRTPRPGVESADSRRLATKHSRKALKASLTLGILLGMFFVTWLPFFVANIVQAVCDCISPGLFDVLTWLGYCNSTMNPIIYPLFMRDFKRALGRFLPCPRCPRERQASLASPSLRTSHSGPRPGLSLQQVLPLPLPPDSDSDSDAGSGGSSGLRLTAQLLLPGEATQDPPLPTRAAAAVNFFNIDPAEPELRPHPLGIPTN

## Cc1nc2sccn2c(=O)c1CCN1CCC(=C(c2ccccc2)c2ccc(F)cc2)CC1 [R59022]
5-HT6; 10 μM test compound, n=4
  Percent Inhibition of Binding 5-HT6: 96.9%
5-HT6; read-out: Ki 5-HT6, Cheng-Prusoff from best-fit IC50
  Ki: 55.3 nM
DGKδ
  Activity of DGKδ, percent of control: not detectably inhibited
5-HT2A; 10 μM test compound, n=4
  Percent Inhibition of Binding 5-HT2A: 98.2%
5-HT2A; read-out: Ki 5-HT2A, Cheng-Prusoff from best-fit IC50
  Ki: 2.2 nM
PKC [1]
  Activation of PKC: not in U251 cells
DGKγ
  Inhibition of DGKγ: did not inhibit
5-HT1D; 10 μM test compound, n=4
  Percent Inhibition of Binding 5-HT1D: 90.4%
5-HT1D; read-out: Ki 5-HT1D, Cheng-Prusoff from best-fit IC50
  Ki: 12.3 nM
PKC [2]
  Increase in phosphorylation of PKC downstream targets: about 2.5 fold
5-HT1B; 10 μM test compound, n=4
  Percent Inhibition of Binding 5-HT1B: 83.5%
5-HT1B; read-out: Ki 5-HT1B, Cheng-Prusoff from best-fit IC50
  Ki: 656 nM
DGKθ [3]
  Activity of DGKθ, percent of control: not detectably inhibited
DGKθ [4]
  Inhibition of DGKθ: reported to inhibit
DGKι; 20 μM inhibitor, dioleoyl DAG liposomes, cell homogenate
  Activity of DGKι, percent of control: not detectably inhibited
DGKι; fold higher than IC50 for DGKα
  IC50 for DGKι relative to IC50 for DGKα: 2–3 fold
DGKι; read-out: IC50 for DGKι, cell homogenate, 1 mM ATP, 10 mol% DAG
  IC50: ~60000 nM
DGKα [5]; 20 μM inhibitor, liposomes with dioleoyl DAG, cell homogenate
  Activity of DGKα, percent of control: decreased by about half
DGKα [5]; 20 μM, liposomes containing dioctanoyl or stearoyl arachidonoyl DAG
  Potency against DGKα with other DAG species: similarly potent
DGKα [5]; read-out: IC50 for DGKα, cell homogenate, 1 mM ATP, 10 mol% DAG
  IC50: ~25000 nM
DGKβ
  Inhibition of DGKβ: did not inhibit
5-HT5A; 10 μM test compound, n=4
  Percent Inhibition of Binding 5-HT5A: 92.0%
5-HT5A; read-out: Ki 5-HT5A, Cheng-Prusoff from best-fit IC50
  Ki: 18 nM
5-HT7; 10 μM test compound, n=4
  Percent Inhibition of Binding 5-HT7: 98.5%
5-HT7; read-out: Ki 5-HT7, Cheng-Prusoff from best-fit IC50
  Ki: 14.2 nM
5-HT1A; 10 μM test compound, n=4
  Percent Inhibition of Binding 5-HT1A: 82.4%
5-HT1A; read-out: Ki 5-HT1A, Cheng-Prusoff from best-fit IC50
  Ki: 410 nM
DGKα [6]; 0.5 mol% drug in liposomes, 5 mol% DAG
  Vmax (ATP): 32 ± 1 nmol/min/mg
DGKα [6]; 0.5 mol% drug in liposomes, 1 mM ATP
  Vmax (DAG): 22 ± 1 nmol/min/mg
DGKα [6]; in the context of ATP
  Decrease of Vmax of purified DGKα: 25%
DGKα [6]; in the context of DAG
  Decrease of Vmax of purified DGKα: 40%
DGKα [6]; 2.0 mol% drug in liposomes, 5 mol% DAG
  Vmax (ATP): 20 ± 1 ^† nmol/min/mg
DGKα [6]; 2.0 mol% drug in liposomes, 1 mM ATP
  Vmax (DAG): 16 ± 1.5 nmol/min/mg
DGKα [6]; read-out: Km^app (ATP), 0.5 mol% drug in liposomes, 5 mol% DAG
  Km: 50 ± 10 µM
DGKα [6]; read-out: Km^app (ATP), 2.0 mol% drug in liposomes, 5 mol% DAG
  Km: 30 ± 10 µM
DGKα [6]; read-out: Km^app (DAG), 0.5 mol% drug in liposomes, 1 mM ATP
  Km: 110 ± 20 µM
DGKα [6]; read-out: Km^app (DAG), 2.0 mol% drug in liposomes, 1 mM ATP
  Km: 100 ± 20 µM
5-HT3
  Percent Inhibition of Binding 5-HT3: 10.9%
5-HT2B; 10 μM test compound, n=4
  Percent Inhibition of Binding 5-HT2B: 100.5%
5-HT2B; read-out: Ki 5-HT2B, Cheng-Prusoff from best-fit IC50
  Ki: 2.7 nM
